Drawing on ChEMBL document CHEMBL1139414, “Conformationally constrained analogues of diacylglycerol. 29. Cells sort diacylglycerol-lactone chemical zip codes to produce diverse and selective biological activities” (J Med Chem, 2008), this text covers Ki for 70 molecules.

For the assay, the target named is Protein kinase C alpha type (Mus musculus, UniProt P20444). The experiment in a line: Displacement of [3H]PDBu form mouse PKCalpha by scintillation counting. The essentials:
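Partially purified mouse PKCα; competition with [³H]PDBU. ID50 obtained by fitting a sigmoidal competition curve and converted to Ki = ID50/(1+L/Kd). Pure compounds tested at 6–7 concentrations; crude library compounds at a single 1 μM concentration. Triplicates per concentration, at least three experiments; mean ± SEM.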
(Displacement assays read how much labelled ligand stays bound in the presence of the test substance.)
In the case of `CCCCCC/C=C1/CC(CO)(COC(=O)C2CCCCC2)OC1=O` (racemic), the Ki (commonly a dissociation constant, usually derived from enzyme kinetics or from competition with a known ligand) was 28.9 nM.

As to `CCCCCC/C=C1/CC(CO)(COC(=O)c2ccc(N(C)C)cc2)OC1=O` (racemic), the Ki was 131 nM.

In the case of `CCCCCC/C=C1/CC(CO)(COC(=O)c2ccc(C(F)(F)F)cc2)OC1=O` (racemic), the inhibition constant Ki stood at 55.7 nM.

The molecule `CCCCCC/C=C1/CC(CO)(COC(=O)c2ccc([N+](=O)[O-])cc2)OC1=O` (racemic) came in with a Ki of 146 nM.

`CCCCCC/C=C1/CC(CO)(COC(=O)c2ccc(C)cc2)OC1=O` (racemic): the Ki worked out at 60.2 nM.

Take `CCCCC(/C=C1/CC(CO)(COC(=O)C(CC)CCCC)OC1=O)CC` (racemic): the Ki turned out to be 62.7 nM.

With `CCCCC(/C=C1/CC(CO)(COC(=O)c2ccc(C(F)(F)F)cc2)OC1=O)CC` (racemic), the Ki turned out to be 187 nM.

The molecule `CCCCC(/C=C1/CC(CO)(COC(=O)C2CCCCC2)OC1=O)CC` (racemic) registered a Ki of 123 nM.

The molecule `CCCCC(/C=C1/CC(CO)(COC(=O)c2ccccc2)OC1=O)CC` (racemic) yielded a Ki of 312 nM.

The molecule `CCCCCC/C=C1/CC(CO)(COC(=O)c2ccccc2C)OC1=O` (racemic) yielded a Ki of 49.5 nM.

In the case of `CCCCCC/C=C1/CC(CO)(COC(=O)c2c(C)cc(C)cc2C)OC1=O` (racemic), the affinity, expressed as Ki, was 41.4 nM.

On to `CCCCCC/C=C1/CC(CO)(COC(=O)C(CC)CCCC)OC1=O` (racemic), for which the affinity corresponds to a Ki of 15.2 nM.

Take `CCCCC(/C=C1/CC(CO)(COC(=O)c2ccc(OC)cc2)OC1=O)CC` (racemic): the Ki worked out at 234 nM.

The molecule `CCCCCCC(=O)OCC1(CO)C/C(=C/C(CC)CCCC)C(=O)O1` (racemic) gave a Ki of 74.5 nM.

In turn, `CCCCCC/C=C1/CC(CO)(COC(=O)c2ccc(OC)cc2)OC1=O` (racemic) yielded a Ki of 105 nM.

With `CCCCCC/C=C1/CC(CO)(COC(=O)c2ccccc2)OC1=O` (racemic), the Ki turned out to be 98.5 nM.

Regarding `CCCCC(/C=C1/CC(CO)(COC(=O)c2ccc(C)cc2)OC1=O)CC` (racemic), the affinity, expressed as Ki, was 171 nM.

In turn, `CCCCC(CC)C(=O)OCC1(CO)C/C(=C\c2ccc(Cl)c(F)c2)C(=O)O1` (racemic; form 1) had a Ki of 12.4 nM.

With `CCCC(CCC)C(=O)OCC1(CO)C/C(=C\c2ccc(F)cc2)C(=O)O1` (racemic; form 1), the affinity corresponds to a Ki of 5.53 nM.

Take `CC(C)(C)C(=O)OCC1(CO)C/C(=C\c2ccc(F)c(Cl)c2)C(=O)O1` (racemic; form 1): the affinity, expressed as Ki, was 10.9 nM.

`CCCC(CCC)C(=O)OCC1(CO)C/C(=C\c2ccc(C(F)(F)F)cc2)C(=O)O1` (racemic; form 1) showed a Ki of 2.96 nM.

Regarding `CCCC(CCC)C(=O)OCC1(CO)C/C(=C\c2ccc(Cl)c(F)c2)C(=O)O1` (racemic; form 1), affinity was put at a Ki of 3.38 nM.

Consider `COc1ccc(/C=C2\CC(CO)(COC(=O)c3ccc(N(C)C)cc3)OC2=O)cc1` (racemic; form 1), for which the Ki was 48 nM.

Turning to `CCCCC(CC)C(=O)OCC1(CO)C/C(=C/c2ccc(C(F)(F)F)cc2)C(=O)O1` (racemic; form 1), the Ki turned out to be 15.5 nM.

Turning to `COc1ccc(/C=C2\CC(CO)(COC(=O)c3ccc(OC)cc3)OC2=O)cc1` (racemic; form 1), the Ki was 129 nM.

`CC(CC(=O)OCC1(CO)C/C(=C/c2cccc(C(F)(F)F)c2)C(=O)O1)CC(C)(C)C` (racemic; form 1) showed a Ki of 13.3 nM.

In the case of `COc1ccc(/C=C2\CC(CO)(COC(=O)c3c(C(C)C)cc(C(C)C)cc3C(C)C)OC2=O)cc1` (racemic; form 1), the Ki is 8 nM.

Regarding `CCCCC(/C=C1/CC(CO)(COC(=O)c2ccc(N(C)C)cc2)OC1=O)CC` (racemic; form 1), the Ki worked out at 466 nM.

As for `CCCCCC/C=C1/CC(CO)(COC(=O)c2c(C(C)C)cc(C(C)C)cc2C(C)C)OC1=O` (racemic; form 1), the Ki worked out at 2.5 nM.

Molecule `CCCCC(/C=C1/CC(CO)(COC(=O)c2ccc([N+](=O)[O-])cc2)OC1=O)CC` (racemic; form 1) came in with a Ki of 460 nM.

Regarding `CC(C)C(=O)OCC1(CO)C/C(=C/c2ccccc2C(F)(F)F)C(=O)O1` (racemic; form 1), the Ki worked out at 310 nM.

Turning to `CCCC(CCC)C(=O)OCC1(CO)C/C(=C\c2ccc(F)c(Br)c2)C(=O)O1` (racemic; form 1), the Ki worked out at 8.1 nM.

With `CCCCC(CC)C(=O)OCC1(CO)C/C(=C\c2ccc(Cl)cc2)C(=O)O1` (racemic; form 1), the affinity, expressed as Ki, was 12.7 nM.

`COc1ccc(C(=O)OCC2(CO)C/C(=C\c3ccc([N+](=O)[O-])cc3)C(=O)O2)cc1` (racemic; form 1): the Ki stood at 281 nM.

Consider `CC(C)(C)C(=O)OCC1(CO)C/C(=C\c2ccc(Cl)c(F)c2)C(=O)O1` (racemic; form 1), for which the Ki worked out at 7.9 nM.

On to `COc1ccc(C(=O)OCC2(CO)C/C(=C\c3ccc(N(C)C)cc3)C(=O)O2)cc1` (racemic; form 1), for which the Ki is 103 nM.

`CCCCC(CC)C(=O)OCC1(CO)C/C(=C\c2ccc(N(C)C)cc2)C(=O)O1` (racemic; form 1) had a Ki of 12.9 nM.

In turn, `COc1ccc(/C=C2\CC(CO)(COC(=O)c3c(C)cc(C)cc3C)OC2=O)cc1` (racemic; form 1) registered a Ki of 3.7 nM.

Molecule `CCCC(CCC)C(=O)OCC1(CO)C/C(=C\c2ccc(F)c(Cl)c2)C(=O)O1` (racemic; form 1) returned a Ki of 2.45 nM.

`CN(C)c1ccc(/C=C2\CC(CO)(COC(=O)c3ccc([N+](=O)[O-])cc3)OC2=O)cc1` (racemic; form 1) displayed a Ki of 213 nM.

As to `CCC(C(=O)OCC1(CO)C/C(=C\c2ccc(-c3ccc(C(F)(F)F)cc3)cc2)C(=O)O1)c1ccccc1` (racemic; form 1), the affinity corresponds to a Ki of 108 nM.

In turn, `O=C1OC(CO)(COC(=O)c2ccc([N+](=O)[O-])cc2)C/C1=C\c1ccc([N+](=O)[O-])cc1` (racemic; form 1) returned a Ki of 660 nM.

The molecule `CCCCC(CC)C(=O)OCC1(CO)C/C(=C\c2ccc(F)c(Br)c2)C(=O)O1` (racemic; form 1) had a Ki of 6.1 nM.

`CC(C)(C)C(=O)OCC1(CO)C/C(=C\c2ccc(Cl)c(F)c2)C(=O)O1` (racemic; form 2) displayed a Ki of 28.8 nM.

As for `CN(C)c1ccc(C(=O)OCC2(CO)C/C(=C\c3ccc([N+](=O)[O-])cc3)C(=O)O2)cc1` (racemic; form 2), the Ki was 362 nM.

`CCCC(CCC)C(=O)OCC1(CO)C/C(=C\c2ccc(F)cc2)C(=O)O1` (racemic; form 2) displayed a Ki of 17.1 nM.

On to `CC(C)(C)C(=O)OCC1(CO)C/C(=C\c2ccc(F)c(Cl)c2)C(=O)O1` (racemic; form 2), for which the Ki stood at 20.5 nM.

Regarding `CN(C)c1ccc(/C=C2\CC(CO)(COC(=O)c3ccc(N(C)C)cc3)OC2=O)cc1` (racemic; form 2), the affinity corresponds to a Ki of 1080 nM.

`CCCC(CCC)C(=O)OCC1(CO)C/C(=C\c2ccc(C(F)(F)F)cc2)C(=O)O1` (racemic; form 2) returned a Ki of 16.6 nM.

The molecule `CCCC(CCC)C(=O)OCC1(CO)C/C(=C\c2ccc(Cl)c(F)c2)C(=O)O1` (racemic; form 2) returned a Ki of 21.5 nM.

In turn, `COc1ccc(/C=C2\CC(CO)(COC(=O)c3ccc(N(C)C)cc3)OC2=O)cc1` (racemic; form 2) had a Ki of 359 nM.

As for `CCCCC(CC)C(=O)OCC1(CO)C/C(=C/c2ccc(C(F)(F)F)cc2)C(=O)O1` (racemic; form 2), the Ki worked out at 13.1 nM.

In the case of `COc1ccc(/C=C2\CC(CO)(COC(=O)c3ccc(OC)cc3)OC2=O)cc1` (racemic; form 2), affinity was put at a Ki of 332 nM.

On to `CC(CC(=O)OCC1(CO)C/C(=C/c2cccc(C(F)(F)F)c2)C(=O)O1)CC(C)(C)C` (racemic; form 2), for which affinity was put at a Ki of 41 nM.

`COc1ccc(/C=C2\CC(CO)(COC(=O)c3c(C(C)C)cc(C(C)C)cc3C(C)C)OC2=O)cc1` (racemic; form 2) displayed a Ki of 197 nM.

For `CCCCC(/C=C1/CC(CO)(COC(=O)c2ccc(N(C)C)cc2)OC1=O)CC` (racemic; form 2), the Ki was found to be 134 nM.

`CCCCC(CC)C(=O)OCC1(CO)C/C(=C\c2ccc(Cl)c(F)c2)C(=O)O1` (racemic; form 2) displayed an inhibition constant (Ki) of 4.89 nM.

On to `CCCCCC/C=C1/CC(CO)(COC(=O)c2c(C(C)C)cc(C(C)C)cc2C(C)C)OC1=O` (racemic; form 2), for which the Ki came out at 126 nM.

Molecule `CCCCC(/C=C1/CC(CO)(COC(=O)c2ccc([N+](=O)[O-])cc2)OC1=O)CC` (racemic; form 2) returned a Ki of 334 nM.

Take `CC(C)C(=O)OCC1(CO)C/C(=C/c2ccccc2C(F)(F)F)C(=O)O1` (racemic; form 2): the affinity corresponds to a Ki of 158 nM.

`CCCC(CCC)C(=O)OCC1(CO)C/C(=C\c2ccc(F)c(Br)c2)C(=O)O1` (racemic; form 2): the affinity, expressed as Ki, was 2.66 nM.

Molecule `CCCCC(CC)C(=O)OCC1(CO)C/C(=C\c2ccc(Cl)cc2)C(=O)O1` (racemic; form 2) showed a Ki of 2.9 nM.

As to `COc1ccc(C(=O)OCC2(CO)C/C(=C\c3ccc([N+](=O)[O-])cc3)C(=O)O2)cc1` (racemic; form 2), affinity was put at a Ki of 103 nM.

On to `COc1ccc(C(=O)OCC2(CO)C/C(=C\c3ccc(N(C)C)cc3)C(=O)O2)cc1` (racemic; form 2), for which affinity was put at a Ki of 890 nM.

`CCCCC(CC)C(=O)OCC1(CO)C/C(=C\c2ccc(N(C)C)cc2)C(=O)O1` (racemic; form 2) had a Ki of 96 nM.

Molecule `COc1ccc(/C=C2\CC(CO)(COC(=O)c3c(C)cc(C)cc3C)OC2=O)cc1` (racemic; form 2) yielded a Ki of 119 nM.

`CCCC(CCC)C(=O)OCC1(CO)C/C(=C\c2ccc(F)c(Cl)c2)C(=O)O1` (racemic; form 2) came in with a Ki of 9.3 nM.

Consider `CN(C)c1ccc(/C=C2\CC(CO)(COC(=O)c3ccc([N+](=O)[O-])cc3)OC2=O)cc1` (racemic; form 2), for which the Ki stood at 1230 nM.

In turn, `CCC(C(=O)OCC1(CO)C/C(=C\c2ccc(-c3ccc(C(F)(F)F)cc3)cc2)C(=O)O1)c1ccccc1` (racemic; form 2) gave a Ki of 18.3 nM.

With `CCCCC(CC)C(=O)OCC1(CO)C/C(=C\c2ccc(F)c(Br)c2)C(=O)O1` (racemic; form 2), the affinity, expressed as Ki, was 2.07 nM.
